FGF22 binding: binders of human FGF22 protein, primary screen, FGF22 synaptogenesis inhibitor project, biophysical, thermal shift, single point; Fibroblast growth factor 22 (Homo sapiens), Q9HCT0; recombinant FGF22 thermal shift, SYPRO orange fluorescence; percent of sucrose octasulfate shift, DMSO zero; activity (Tm shift, normalised), % at 9.99 µM; 1.5% of 340,000 active;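 active = mean Tm shift, scaled 0 neutral to 100 positive control, at about 1.3% or above, every replicate too, limit read from the data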
S100A4 inh HTS: inhibitors of S100A4-myosin IIA peptide binding, primary screen, biochemical, fluorescence polarization, TAMRA-MyoIIA peptide. inhibition, % at 10.7 µM. Protein S100-A4 (Homo sapiens), P26447. 0.14% of 360,000 active. AID 652163, 2013;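 active = mean inhibition of at least 70% across replicates, with every replicate also reaching that level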
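Material: S100A4 monomer protein / Buffer or medium: 50 mM HEPES pH 7.2, 10 mM CaCl2, 100 mM KCl / Times: 5 min incubation before reading / Benchmarks: neutral control DMSO, positive control TFP / Reagent: labelled myosin peptide probe, 5 nM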
miR122 inh: miR-122 Renilla sensor signal increase in Huh7, primary screen, miR-122 inhibitor project, cell-based, single point, plate reader | Huh7 miR-122 Renilla luciferase sensor, 48 h; neutral wells = 0, positive control = 100 | activation (reporter increase), % at 12.5 µM | 0.3% of 340,000 active;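 active = mean replicate activation score at least 90 and every replicate individually at or above 90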;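 also: higher luciferase means less miR-122 activity so hits act as miR-122 inhibitors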
E-sel inducer: E-selectin induction in HUVECs, primary screen, imaging, HUVEC, immunofluorescence imaging, single point | 0.37% of 260,000 active | normalized: neutral wells 0, TNF-alpha wells 100 | P16581 | activation, % at 7.58 µM | AID 686992, 2013;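 active = mean E-selectin-positive cell signal at least 10% of the positive control, reached in at least 60% of replicates, without over 20% cell loss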
Target sequence (P16581 whole entry, looked up): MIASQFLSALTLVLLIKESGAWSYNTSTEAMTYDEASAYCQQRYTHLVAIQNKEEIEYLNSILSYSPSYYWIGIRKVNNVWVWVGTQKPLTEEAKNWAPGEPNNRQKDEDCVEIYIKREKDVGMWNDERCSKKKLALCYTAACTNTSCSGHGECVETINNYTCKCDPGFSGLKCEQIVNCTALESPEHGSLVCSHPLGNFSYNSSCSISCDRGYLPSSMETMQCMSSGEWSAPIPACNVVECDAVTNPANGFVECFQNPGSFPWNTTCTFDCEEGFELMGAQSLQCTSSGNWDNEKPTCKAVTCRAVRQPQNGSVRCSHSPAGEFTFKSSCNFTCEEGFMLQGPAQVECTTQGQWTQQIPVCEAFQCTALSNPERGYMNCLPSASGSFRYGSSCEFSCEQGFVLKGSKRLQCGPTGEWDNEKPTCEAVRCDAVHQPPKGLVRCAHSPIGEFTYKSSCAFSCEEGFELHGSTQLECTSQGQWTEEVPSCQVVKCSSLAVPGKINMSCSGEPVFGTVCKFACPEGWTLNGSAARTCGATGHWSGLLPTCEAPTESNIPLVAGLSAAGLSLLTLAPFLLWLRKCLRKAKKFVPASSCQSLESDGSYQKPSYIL
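System: HUVEC / Compound: single concentration / Signal: immunofluorescence imaging / Read-out: percent E-selectin-positive cells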
SIRT5 inh: SIRT5 desuccinylase inhibitors, primary screen, biochemical, fluorescence imaging, single point, set 5 | NAD-dependent protein deacylase sirtuin-5, mitochondrial (Homo sapiens), Q9NXA8 | Purified SirT5, succinyl-peptide AMC, trypsin-coupled fluorescence | inhibition, % at 15 µM | 1.1% of 330,000 active | AID 652115, 2013; in the data active = inhibition above about 15%
* marks the source's active call; other numbers are inactive results; x = no result shown; [ ] = dose if it differs, or a comment. The list is not random: actives were taken first. Their share in the collection is about 2.5%.

SMILES	FGF22 binding	S100A4 inh HTS	miR122 inh	E-sel inducer	SIRT5 inh
O=C(NCc1ccccc1)C1CCCN(S(=O)(=O)c2ccc(-n3cnnn3)cc2)C1 (stereo not given)	0	-9	x	31*	2
CCCC(=O)Nc1ccc2c(c1)C(=O)N(C)[C@H]1CC[C@H](CC(=O)Nc3ccccc3F)O[C@@H]1CO2	0	x	0[16.7 µM]	0	x
O=C(COc1ccc(Cl)cc1)NCc1nnc(SCC(=O)N2CCCC2)o1	43*	5	-2	0	-1
C[C@@H]1CN([C@@H](C)CO)C(=O)c2cc(NC(=O)Cn3cnnn3)ccc2O[C@@H]1CN(C)C(=O)Nc1ccccc1	0	-10	6[16.7 µM]	0	-6
Cc1cccc(CC(=O)Nc2sc(C(C)C)cc2C(=O)N2CCOCC2)c1	0	-1	10	67*	-2
C[C@H](CO)N1C[C@H](C)[C@@H](CN(C)C)Oc2c(NC(=O)Nc3ccc4c(c3)OCO4)cccc2C1=O	0	-11	16[16.7 µM]	x	-2
O=C(O)Cc1ccc(Nc2cnn(C34CC5CC(CC(CC(=O)O)(C5)C3)C4)c(=O)c2Cl)cc1	0	-1	-3	2	15*
CCOC(=O)Nc1nc(-c2ccccc2)c(C(=O)c2ccc(Cl)cc2)s1	x	x	110*	x	x
Cc1ccc(S(=O)(=O)N(C)C[C@@H]2Oc3ccc(NC(=O)c4ccncc4)cc3C(=O)N([C@@H](C)CO)C[C@H]2C)cc1	0	1	-7[16.7 µM]	-1	-2
CNC[C@H]1OCCCC[C@H](C)Oc2ccc(NC(=O)Nc3c(C)noc3C)cc2C(=O)N([C@@H](C)CO)C[C@H]1C	x	x	4[16.7 µM]	0	x
C[C@H](CO)N1C[C@H](C)[C@H](CN(C)S(=O)(=O)c2ccc(F)cc2)Oc2ccc(NS(=O)(=O)c3ccccc3)cc2C1=O	x	x	1[16.7 µM]	0	x
COc1ccc(C2/C=C\CN(Cc3ccncc3)CC(=O)N2Cc2ccc(F)cc2)cc1 (stereo not given)	0	5	5	1	16*
NC(=O)C1CCN(C(=O)c2ccc3c(=O)n(Cc4ccco4)c(SCC(=O)c4ccccc4)nc3c2)CC1	44*	-1	33	1	-5
N#CC1=C(N)Oc2ccc3ccccc3c2C1c1cccnc1 (stereo not given)	43*	2	x	x	0
CCOC(=O)C1(C)CCN1C(=O)c1cccc(Cl)c1 (stereo not given)	0	4	-5	0	32*
N#Cc1ccccc1COc1ccc(/C=C/C(=O)O)cc1	43*	-2	x	1	1
NC(=O)C1CCN(c2oc(/C=C/c3ccc(F)cc3)nc2S(=O)(=O)c2ccccc2)CC1	0	-2	-10	3	-2
O=C1NC[C@@H](CCCCN2C[C@H](Cc3ccccc3)N(CC3CCCCC3)C(=O)C2=O)N(Cc2ccccc2)C1=O	5.4*	0	x	x	-2
CN1C(=O)c2cc(NC(=O)c3cccc(F)c3)ccc2OC[C@H]2O[C@H](CC(=O)NCc3ccccc3Cl)CC[C@H]21	0	3	-16[16.7 µM]	0	2
CCCNC(=O)OCc1cccnc1Sc1ccc(C)cc1	43*	-1	1	1	0
C[C@@H]1CN([C@H](C)CO)C(=O)c2cccc(NC(=O)Nc3ccc4c(c3)OCO4)c2O[C@H]1CN(C)S(=O)(=O)c1cccs1	0	-4	-3[16.7 µM]	1	-3
CCOC(=O)Cc1cnc(NC(=O)CSc2nc(C)cc(C)n2)s1	44*	-4	x	x	-3
CCc1ccccc1Nc1nc(N)nc(CSCC(=O)Nc2ccc(C)c(C)c2)n1	0	-2	-4	x	16*
N#C[C@H]1[C@@H](c2ccccc2-c2cccc(F)c2)[C@@H](CO)N1C(=O)C1CC1	x	-2	x	0	-2
O=C(C[C@H]1CC[C@H](NC(=O)NC2CCCCC2)[C@H](CO)O1)NCc1ccc(F)cc1	0	6	11[16.7 µM]	0	14
CCCN1[C@@H]2c3ccc(-c4ccncc4)c(=O)n3C[C@@H]2[C@@H](CO)[C@@H]1C(=O)N1CCOCC1	0	2	8[16.7 µM]	0	-5
COc1ccc2c3c([nH]c2c1)[C@@H](CO)N(S(=O)(=O)c1cn(C)cn1)CC31CCN(Cc2ccccc2F)CC1	0	3	x	0	7
